Assay results as given in ChEMBL document CHEMBL1148001 (Bioorg Med Chem Lett, 2007).

Assays:
Dipeptidyl peptidase 8 = Dipeptidyl peptidase 8 (Homo sapiens, UniProt Q6V1X1); experiment: Inhibition of DPP8 activity
Dipeptidyl peptidase 9 = Dipeptidyl peptidase 9 (Homo sapiens, UniProt Q86TI2); experiment: Inhibition of DPP9 activity
[1] = Clearance in rat at 1 mg/kg, iv or 2 mg/kg, po; assay type: ADME, organism-based; details: in vivo
Outline: (§1)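 Rats received the inhibitor at 1 mg/kg iv and 2 mg/kg po. Values reported are clearance (mL/min/kg), half-life (h), oral AUC normalized to dose (μM h kg mg⁻¹) and oral bioavailability F (%).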

[2] = Oral bioavailability in rat at 2 mg/kg; assay type: ADME, organism-based; details: in vivo; outline: as §1
[3] = Half life in rat at 1 mg/kg, iv or 2 mg/kg, po; assay type: ADME, organism-based; details: in vivo; outline: as §1

Sequence of Dipeptidyl peptidase 8 (Q6V1X1 whole entry): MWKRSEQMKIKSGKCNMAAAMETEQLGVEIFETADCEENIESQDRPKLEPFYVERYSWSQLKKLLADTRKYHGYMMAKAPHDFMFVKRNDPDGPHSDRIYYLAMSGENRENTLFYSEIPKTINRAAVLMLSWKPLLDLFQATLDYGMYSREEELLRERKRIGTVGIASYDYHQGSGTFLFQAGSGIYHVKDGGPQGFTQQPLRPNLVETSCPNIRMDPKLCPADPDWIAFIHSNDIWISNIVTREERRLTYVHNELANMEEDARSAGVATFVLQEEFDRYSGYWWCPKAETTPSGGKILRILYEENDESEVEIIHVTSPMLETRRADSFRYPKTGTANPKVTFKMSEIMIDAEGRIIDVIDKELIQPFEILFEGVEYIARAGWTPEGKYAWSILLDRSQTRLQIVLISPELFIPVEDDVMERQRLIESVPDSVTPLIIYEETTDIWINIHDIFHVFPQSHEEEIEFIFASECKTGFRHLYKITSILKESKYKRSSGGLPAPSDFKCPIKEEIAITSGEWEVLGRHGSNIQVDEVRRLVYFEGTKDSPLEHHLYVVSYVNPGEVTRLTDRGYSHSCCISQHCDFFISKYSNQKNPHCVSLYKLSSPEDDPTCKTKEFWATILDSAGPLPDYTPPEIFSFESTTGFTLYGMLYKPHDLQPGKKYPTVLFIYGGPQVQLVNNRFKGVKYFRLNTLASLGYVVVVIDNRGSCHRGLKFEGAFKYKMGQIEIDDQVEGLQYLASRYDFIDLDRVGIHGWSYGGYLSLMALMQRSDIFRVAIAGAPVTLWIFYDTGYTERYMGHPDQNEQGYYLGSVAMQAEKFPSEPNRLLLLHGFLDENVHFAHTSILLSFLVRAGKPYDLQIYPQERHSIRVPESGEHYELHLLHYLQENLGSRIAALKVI
Sequence of Dipeptidyl peptidase 9 (Q86TI2 whole entry): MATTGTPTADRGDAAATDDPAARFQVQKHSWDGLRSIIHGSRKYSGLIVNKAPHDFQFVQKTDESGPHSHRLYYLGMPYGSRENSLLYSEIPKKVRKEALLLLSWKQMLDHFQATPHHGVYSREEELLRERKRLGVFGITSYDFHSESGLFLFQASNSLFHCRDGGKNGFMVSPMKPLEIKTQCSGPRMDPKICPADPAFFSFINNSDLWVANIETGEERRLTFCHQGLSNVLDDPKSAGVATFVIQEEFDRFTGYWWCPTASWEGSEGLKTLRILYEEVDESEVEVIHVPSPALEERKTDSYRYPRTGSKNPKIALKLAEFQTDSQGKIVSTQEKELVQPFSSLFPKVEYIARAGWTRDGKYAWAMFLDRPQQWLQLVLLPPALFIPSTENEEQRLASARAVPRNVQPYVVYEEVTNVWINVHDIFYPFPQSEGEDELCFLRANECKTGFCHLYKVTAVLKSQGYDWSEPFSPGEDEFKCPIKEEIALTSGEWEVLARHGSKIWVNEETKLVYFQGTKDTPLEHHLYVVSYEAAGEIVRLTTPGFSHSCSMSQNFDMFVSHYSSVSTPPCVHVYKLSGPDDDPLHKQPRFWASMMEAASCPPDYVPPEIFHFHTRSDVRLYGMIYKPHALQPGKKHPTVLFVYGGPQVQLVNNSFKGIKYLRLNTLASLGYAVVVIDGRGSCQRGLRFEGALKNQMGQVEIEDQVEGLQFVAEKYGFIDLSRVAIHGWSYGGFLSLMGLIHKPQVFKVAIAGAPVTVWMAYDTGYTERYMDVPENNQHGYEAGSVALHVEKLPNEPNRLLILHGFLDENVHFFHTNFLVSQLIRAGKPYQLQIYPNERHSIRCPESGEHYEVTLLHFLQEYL

Row | IC50 (Dipeptidyl peptidase 8) | IC50 (Dipeptidyl peptidase 9) | clearance [1] | bioavailability [2] | half-life [3] | Compound
1 | > 100 µM | > 100 µM |  |  |  | N[C@@H](CC(=O)N1CCn2c(nnc2C(F)(F)F)C1)Cc1ccc(Cl)c(Cl)c1
2 | > 100 µM | > 100 µM |  |  |  | N[C@@H](CC(=O)N1CCn2c(nnc2C(F)(F)F)C1)Cc1c(F)ccc(F)c1F
3 | > 100 µM | > 100 µM |  |  |  | N[C@@H](CC(=O)N1CCn2c(nnc2C(F)(F)F)C1)Cc1cccc(F)c1
4 |  | > 100 µM | 70 mL/min/kg | 2% |  | CCc1nnc2n1CCN(C(=O)C[C@H](N)Cc1cc(F)c(F)cc1F)C2
5 |  | > 100 µM | 58 mL/min/kg | 54% | 2.1 h | N[C@@H](CC(=O)N1CCn2c(nnc2C(F)(F)F)C1)Cc1cc(F)c(Cl)cc1F
6 | > 100 µM | > 100 µM |  |  |  | N[C@@H](CC(=O)N1CCn2c(nnc2C(F)(F)F)C1)Cc1ccc(C(F)(F)F)cc1
7 | > 100 µM | > 100 µM |  |  |  | N[C@@H](CC(=O)N1CCn2c(nnc2C(F)(F)F)C1)Cc1cc(Cl)ccc1Cl
8 | > 100 µM | > 100 µM |  |  |  | N[C@@H](CC(=O)N1CCn2c(nnc2C(F)(F)F)C1)Cc1cccc(Cl)c1
9 |  | > 100 µM | 66 mL/min/kg | 39% | 1.3 h | N[C@@H](CC(=O)N1CCn2c(nnc2C(F)F)C1)Cc1cc(F)c(F)cc1F
10 | > 100 µM | > 100 µM |  |  |  | N[C@@H](CC(=O)N1CCn2c(nnc2C(F)(F)F)C1)Cc1c(F)c(F)c(F)c(F)c1F
11 | > 100 µM | > 100 µM |  |  |  | N[C@@H](CC(=O)N1CCn2c(nnc2C(F)(F)F)C1)Cc1ccccc1Cl
12 | > 100 µM | > 100 µM |  |  |  | N[C@@H](CC(=O)N1CCn2c(CO)nnc2C1)Cc1cc(F)ccc1F
13 |  | > 100 µM |  |  |  | N[C@@H](CC(=O)N1CCn2c(nnc2C(F)(F)F)C1)Cc1ccccc1F
14 |  | > 100 µM |  |  |  | CC(C)(C)NC(=O)c1nnc2n1CCN(C(=O)C[C@H](N)Cc1cc(F)c(F)cc1F)C2
15 | 22 µM |  |  |  |  | CCOC(=O)c1nnc2n1CCN(C(=O)C[C@H](N)Cc1cc(F)c(F)cc1F)C2
16 |  | > 100 µM | 68 mL/min/kg | 3% | 1.8 h | N[C@@H](CC(=O)N1CCn2c(nnc2C2CC2)C1)Cc1cc(F)c(F)cc1F
17 |  | > 100 µM |  |  |  | N[C@@H](CC(=O)N1CCn2c(nnc2C(F)(F)F)C1)Cc1ccc(F)cc1
18 |  |  | 60 mL/min/kg | 76% |  | N[C@@H](CC(=O)N1CCn2c(nnc2C(F)(F)F)C1)Cc1cc(F)c(F)cc1F [SITAGLIPTIN]
19 | > 100 µM | > 100 µM |  |  |  | N[C@@H](CC(=O)N1CCn2c(nnc2C(F)(F)F)C1)Cc1c(F)cc(F)cc1F
20 | > 100 µM | > 100 µM | 78 mL/min/kg | 47% | 1.7 h | N[C@@H](CC(=O)N1CCn2c(nnc2C(F)(F)F)C1)Cc1cc(F)c(F)cc1Cl
21 | > 100 µM |  | 99 mL/min/kg | 43% | 1.7 h | N[C@@H](CC(=O)N1CCn2c(nnc2C(F)(F)F)C1)Cc1cc(Cl)ccc1F
22 |  | > 100 µM |  |  |  | N[C@@H](CC(=O)N1CCn2c(nnc2-c2ccc(F)cc2)C1)Cc1cc(F)ccc1F
23 | > 100 µM | > 100 µM |  |  |  | N[C@@H](CC(=O)N1CCn2c(nnc2C(F)(F)F)C1)Cc1ccccc1C(F)(F)F
24 |  | 58 µM |  |  |  | N[C@@H](CC(=O)N1CCn2c(nnc2-c2ccc(F)cc2F)C1)Cc1cc(F)ccc1F
25 |  | 84 µM |  |  |  | N[C@@H](CC(=O)N1CCn2c(nnc2-c2ccncc2)C1)Cc1cc(F)ccc1F
26 | > 100 µM | > 100 µM |  |  |  | N[C@@H](CC(=O)N1CCn2c(nnc2C(F)(F)F)C1)Cc1cccc(C(F)(F)F)c1
27 |  |  | 98 mL/min/kg | 36% | 2.6 h | N[C@@H](CC(=O)N1CCn2c(nnc2C(F)(F)F)C1)Cc1ccc(Cl)cc1Cl
28 | > 100 µM | > 100 µM |  |  |  | N[C@@H](CC(=O)N1CCn2c(nnc2C(F)(F)F)C1)Cc1cc(F)cc(F)c1F
29 |  | > 100 µM |  |  |  | N[C@@H](CC(=O)N1CCn2c(nnc2C(F)(F)F)C1)Cc1ccc(F)cc1F
30 |  | 78 µM |  |  |  | CCOC(=O)c1nnc2n1CCN(C(=O)C[C@H](N)Cc1cc(F)ccc1F)C2
